The record followed here is ChEMBL document CHEMBL2021766, “Antiplasmodial activity of novel keto-enamine chalcone-chloroquine based hybrid pharmacophores” (Bioorg Med Chem, 2012).

The nature of experiment [1]: Selectivity index, ratio of CC50 for monkey Vero cells to IC50 for chloroquine-sensitive ring stage Plasmodium falciparum 3D7. It counts as functional. In outline:
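Vero cells exposed to dilutions of test agents for 72 h; MTT read-out (modified Mosmann method); CC50 by non-linear regression. Ratio taken against the 3D7 IC50 from SYBR Green-I assay.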

Experiment [2] relates to Plasmodium yoelii. Description: Inhibition of beta-hematin formation in Plasmodium yoelii infected Swiss mouse plasma using hemin as substrate after 16 hrs by spectrophotometry. It counts as functional. The gist of the method:
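Plasma taken by cardiac puncture into 2.0% citrate from male Swiss mice (15–20 g) infected with 1 × 10^5 P. yoelii RBCs, at about 50% parasitemia. Mix: 100 mM sodium acetate pH 5.1, 50 µL plasma, 100 µM hemin, compound, in triplicate, 37 °C for 16 h with shaking. Pellet washed in Tris–HCl pH 7.4 with 2.5% SDS. IC50 = 50% inhibition; three experiments in triplicate.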

A further experiment deals with Plasmodium falciparum. Description: Antimalarial activity against chloroquine-sensitive ring stage Plasmodium falciparum 3D7 after 72 hrs by SYBR Green-I assay. The settings on record: 3D7, 72 h. In kind it is functional, organism-based. In outline: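 Asynchronous P. falciparum 3D7 culture (over 80% ring stages), 1.0% parasitized cell suspension at 0.8% parasitaemia, incubated with twofold serial dilutions at 37 °C, 5% CO2/air, 72 h. Lysis buffer with 1× SYBR Green-I added, 1 h at 37 °C. Fluorescence read at 485/530 nm excitation/emission. IC50 from triplicate experiments.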

The subject of experiment [3] is Plasmodium yoelii. Description: Antimalarial activity against chloroquine-resistant Plasmodium yoelii N-67 infected Swiss mouse assessed as suppression of parasitemia at 100 mg/kg/day, po qd for 4 days measured on day 4. The settings on record: N-67, 96 h. It counts as functional. In outline: (§1)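 Swiss mice infected with P. yoelii N-67 (1 × 10⁵ parasitized RBC, day 0). Test agents were given as aqueous suspensions with a few drops of Tween 80, orally at 100 mg/kg/day, once daily on days 0–3, to groups of five. Parasitaemia was read from thin blood smears on days 4 and 6. Percent suppression was calculated from group means versus untreated controls. Survival and cure were followed to day 30.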

For experiment [4], the system named is Plasmodium yoelii. Description: Antimalarial activity against chloroquine-resistant Plasmodium yoelii N-67 infected Swiss mouse assessed as suppression of parasitemia at 100 mg/kg/day, po qd for 4 days measured on day 6. It counts as functional. The gist of the method:
as §1

Experiment [5] relates to Plasmodium yoelii. Kind of experiment: Antimalarial activity against chloroquine-resistant Plasmodium yoelii N-67 infected Swiss mouse assessed as mean survival time at 100 mg/kg/day, po qd for 4 days. In kind it is functional. The gist of the method: as §1
The subject of experiment [6] is Plasmodium yoelii. Description: Antimalarial activity against chloroquine-resistant Plasmodium yoelii N-67 infected Swiss mouse assessed as mean survival time at 20 mg/kg/day, po qd for 4 days. It counts as functional.
For experiment [7], the system named is Plasmodium yoelii. Description: Antimalarial activity against chloroquine-resistant Plasmodium yoelii N-67 infected Swiss mouse assessed as suppression of parasitemia at 10 mg/kg/day, po qd for 4 days measured on day 4. In kind it is functional. The following applies: N-67, 96 h.
Experiment [8] deals with Plasmodium yoelii. Description: Antimalarial activity against chloroquine-resistant Plasmodium yoelii N-67 infected Swiss mouse assessed as suppression of parasitemia at 20 mg/kg/day, po qd for 4 days measured on day 4. It counts as functional. The following applies: N-67, 96 h.
The test system of experiment [9] is Plasmodium yoelii. Kind of experiment: Antimalarial activity against chloroquine-resistant Plasmodium yoelii N-67 infected Swiss mouse assessed as suppression of parasitemia at 10 mg/kg/day, po qd for 4 days measured on day 6. In kind it is functional.
Experiment [10] concerns Plasmodium yoelii. Description: Antimalarial activity against chloroquine-resistant Plasmodium yoelii N-67 infected Swiss mouse assessed as mean survival time at 10 mg/kg/day, po qd for 4 days. In kind it is functional.
In experiment [11] the test system is Plasmodium yoelii. Description: Antimalarial activity against chloroquine-resistant Plasmodium yoelii N-67 infected Swiss mouse assessed as suppression of parasitemia at 20 mg/kg/day, po qd for 4 days measured on day 6. In kind it is functional.

Structures are written as SMILES. Values after ≈ are worked out from the molar mass of the structure shown.

For `CCC(C)C1=CC(/C=C/C(=O)c2ccc(O)cc2)=CC(=C\NCCNc2ccnc3cc(Cl)ccc23)/C1=O` (stereo unspecified), in [1], the “Ratio CC50/IC50” value was determined as 1071.27. Further, the IC50 in the experiment on Plasmodium yoelii [2] was 2.71 µg/mL (≈ 5.13 µM); in the experiment on Plasmodium falciparum, 0.022 µg/mL (≈ 0.0417 µM).

For `CCC(C)C1=CC(/C=C/C(=O)c2ccc(OC)cc2)=CC(=C\NCCNc2ccnc3cc(Cl)ccc23)/C1=O` (stereo unspecified), the “Ratio CC50/IC50” value in experiment [1] was found to be 1058.05. In addition, the results for the IC50 in the experiment on Plasmodium yoelii [2] and in the experiment with Plasmodium falciparum were 12.6 µg/mL (≈ 23.2 µM) and 0.0183 µg/mL (≈ 0.0337 µM), respectively.

In the case of `COc1cc(C(=O)/C=C/C2=CC(=C\NCCNc3ccnc4cc(Cl)ccc34)/C(=O)C(C)=C2)cc(OC)c1OC`, the values for the inhibition in vivo at 100 mg/kg/day in the experiment on Plasmodium yoelii [3] and in the experiment on Plasmodium yoelii [4] were 99.8% and 82.1%, respectively. Further, the MST in the experiment with Plasmodium yoelii [5] is 17 days. Besides, the “Ratio CC50/IC50” value in experiment [1] stood at 1392.22. Moreover, the IC50 in the experiment on Plasmodium yoelii [2] amounted to 9.61 µg/mL (≈ 17.2 µM); in the experiment with Plasmodium falciparum, 0.0107 µg/mL (≈ 0.0191 µM).

With `CC(C)(C)C1=CC(/C=C/C(=O)c2ccc(Cl)cc2)=CC(=C\NCCNc2ccnc3cc(Cl)ccc23)/C1=O`, the “Ratio CC50/IC50” value in experiment [1] is 868.3. Besides, the IC50 amounted to 8.06 µg/mL (≈ 14.7 µM) in the experiment on Plasmodium yoelii [2] and 0.0282 µg/mL (≈ 0.0515 µM) in the experiment on Plasmodium falciparum.

For the compound `CC1=CC(/C=C/C(=O)c2cccs2)=CC(=C\NCCNc2ccnc3cc(Cl)ccc23)/C1=O`, the results for the inhibition in vivo at 100 mg/kg/day in the experiment on Plasmodium yoelii [3] and with Plasmodium yoelii [4] were 99.8% and 82.3%, respectively. The MST with Plasmodium yoelii [5] was 16.2 days. The “Ratio CC50/IC50” value in experiment [1] is given as 1414.59. The IC50 in the experiment on Plasmodium yoelii [2] came to 3.1 µg/mL (≈ 6.51 µM); with Plasmodium falciparum, 0.00975 µg/mL (≈ 0.0205 µM).

As to `CC(C)(C)C1=CC(/C=C/C(=O)c2ccc(F)cc2)=CC(=C\NCCNc2ccnc3cc(Cl)ccc23)/C1=O`, the results for the inhibition in vivo at 100 mg/kg/day in the experiment with Plasmodium yoelii [3] and in the experiment on Plasmodium yoelii [4] were 99.9% and 97%, respectively. Further, the MST in the experiment with Plasmodium yoelii [5] came out at 18.4 days. Also, the “Ratio CC50/IC50” value in experiment [1] was found to be 1499.3. The IC50 in the experiment on Plasmodium yoelii [2] was found to be 13.8 µg/mL (≈ 26 µM); with Plasmodium falciparum, 0.00719 µg/mL (≈ 0.0136 µM).

In the case of `CC1=CC(/C=C/C(=O)c2ccc(Br)cc2)=CC(=C\NCCNc2ccnc3cc(Cl)ccc23)/C1=O`, the inhibition in vivo at 100 mg/kg/day with Plasmodium yoelii [3] came out at 99.7%; with Plasmodium yoelii [4], 80.6%. Moreover, the MST in the experiment on Plasmodium yoelii [5] turned out to be 18 days. The “Ratio CC50/IC50” value in experiment [1] is given as 1114.59. Besides, the values for the IC50 with Plasmodium yoelii [2] and in the experiment with Plasmodium falciparum were 7.6 µg/mL (≈ 13.8 µM) and 0.0188 µg/mL (≈ 0.0343 µM), respectively.

Turning to `COc1ccc(C(=O)/C=C/C2=CC(=C\Nc3ccc(Nc4ccnc5cc(Cl)ccc45)cc3)/C(=O)C(C)=C2)cc1`, in experiment [1], the “Ratio CC50/IC50” value turned out to be 315.33. For the same compound, the IC50 was 4.35 µg/mL (≈ 7.94 µM) in the experiment on Plasmodium yoelii [2] and 0.201 µg/mL (≈ 0.366 µM) in the experiment on Plasmodium falciparum.

Turning to `CC(C)(C)C1=CC(/C=C/C(=O)c2ccc(Br)cc2)=CC(=C\NCCNc2ccnc3cc(Cl)ccc23)/C1=O`, the figures for the inhibition in vivo at 100 mg/kg/day in the experiment with Plasmodium yoelii [3] and in the experiment on Plasmodium yoelii [4] were 99.9% and 96.7%, respectively. The MST in the experiment with Plasmodium yoelii [5] was 17.6 days. The “Ratio CC50/IC50” value in experiment [1] was 1883.62. In addition, the IC50 with Plasmodium yoelii [2] worked out at 21.9 µg/mL (≈ 37.1 µM); with Plasmodium falciparum, 0.00464 µg/mL (≈ 0.00785 µM).

In the case of `CC1=CC(/C=C/C(=O)c2ccc(O)cc2)=CC(=C\NCCCNc2ccnc3cc(Cl)ccc23)/C1=O`, the “Ratio CC50/IC50” value in [1] is 505.98. Also, the IC50 in the experiment on Plasmodium yoelii [2] was 3.48 µg/mL (≈ 6.96 µM); in the experiment on Plasmodium falciparum, 0.0351 µg/mL (≈ 0.0702 µM).

Turning to `CCC(C)C1=CC(/C=C/C(=O)c2ccc(Cl)cc2)=CC(=C\NCCNc2ccnc3cc(Cl)ccc23)/C1=O` (stereo unspecified), in [1], the “Ratio CC50/IC50” value amounted to 1014.51. The IC50 in the experiment on Plasmodium yoelii [2] was found to be 11.2 µg/mL (≈ 20.5 µM); with Plasmodium falciparum, 0.0179 µg/mL (≈ 0.0328 µM).

Consider `COc1ccc(C(=O)/C=C/C2=CC(=C\NCCCNc3ccnc4cc(Cl)ccc34)/C(=O)C(C)=C2)cc1`, for which the “Ratio CC50/IC50” value in experiment [1] is given as 295.66. Besides, the IC50 came out at 5.34 µg/mL (≈ 10.4 µM) in the experiment with Plasmodium yoelii [2] and 0.0388 µg/mL (≈ 0.0754 µM) in the experiment on Plasmodium falciparum.

For the compound `CCN(CC)CCCC(C)Nc1ccnc2cc(Cl)ccc12` (stereo unspecified) [CHLOROQUINE], the MST in the experiment with Plasmodium yoelii [6] is over 28 days; in the experiment on Plasmodium yoelii [10], 13.6 days. Also, the inhibition in vivo at 10 mg/kg/day with Plasmodium yoelii [7] came out at 99%; with Plasmodium yoelii [9] it was 93.6%. In addition, the IC50 in the experiment on Plasmodium yoelii [2] was 3.65 µg/mL (≈ 11.4 µM). For the same compound, the values for the inhibition in vivo at 20 mg/kg/day in the experiment with Plasmodium yoelii [8] and with Plasmodium yoelii [11] were 99% and 93.9%, respectively.

For `CCC(C)C1=CC(/C=C/C(=O)c2ccc(Cl)cc2)=CC(=C\NCCCNc2ccnc3cc(Cl)ccc23)/C1=O` (stereo unspecified), in experiment [1], the “Ratio CC50/IC50” value was 491.77. Besides, the figures for the IC50 with Plasmodium yoelii [2] and in the experiment on Plasmodium falciparum were 6.08 µg/mL (≈ 10.8 µM) and 0.0419 µg/mL (≈ 0.0748 µM), respectively.
